A short description of data set [1]: Thermodynamic solubility of the compound in phosphate buffer at pH 6.8 after overnight incubation by shake flask method. The data set is classed as physicochemical. Particulars: read-out: Therm_solubility. The procedure, abridged: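 Shake-flask method: solid added to pH 6.8 phosphate buffer at nominal 2 mg/mL, sonicated 10 min, shaken overnight 800 rpm at room temperature; phases separated by centrifugation 5000 rpm 20 min before supernatant quantitation.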

The target of data set [2] is T1, Tyrosine-protein kinase ZAP-70 (Homo sapiens) (UniProt P43403).
T1 sequence (whole entry): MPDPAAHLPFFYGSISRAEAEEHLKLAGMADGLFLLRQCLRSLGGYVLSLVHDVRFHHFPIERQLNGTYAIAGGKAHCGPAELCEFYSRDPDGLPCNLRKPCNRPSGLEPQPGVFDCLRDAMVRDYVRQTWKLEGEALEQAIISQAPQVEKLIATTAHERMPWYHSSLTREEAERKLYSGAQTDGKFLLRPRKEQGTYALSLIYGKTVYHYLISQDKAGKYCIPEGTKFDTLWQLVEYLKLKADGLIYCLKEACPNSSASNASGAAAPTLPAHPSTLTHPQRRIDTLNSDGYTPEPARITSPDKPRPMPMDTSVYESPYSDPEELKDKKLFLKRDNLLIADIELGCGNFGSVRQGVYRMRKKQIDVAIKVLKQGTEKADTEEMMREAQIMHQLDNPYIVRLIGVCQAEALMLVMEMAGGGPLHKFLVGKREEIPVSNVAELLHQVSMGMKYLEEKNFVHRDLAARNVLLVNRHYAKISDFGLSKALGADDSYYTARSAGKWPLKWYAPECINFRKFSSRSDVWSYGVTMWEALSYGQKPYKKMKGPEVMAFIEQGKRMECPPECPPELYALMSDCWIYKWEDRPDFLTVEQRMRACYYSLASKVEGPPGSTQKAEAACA
The data set is described as follows: Inhibition of ZAP70 (unknown origin) assessed as residual activity at 1 uM relative to control. In short, it runs like this:
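Commercial profiling service against a 208-kinase panel; single concentration 1 μmol/L; residual kinase activity expressed relative to control.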

In the next data set the test system is T-24. The data set is described as follows: Cytotoxicity against human T24 cells assessed as reduction in cell viability incubated for 72 hrs by MTT assay. It counts as functional, cell-based. The note with it: T-24, 72 h. The procedure, abridged: (§1)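 About 5 × 10³ cells/well, seeded overnight at 37 °C, 5% CO₂, in DMEM or RPMI-1640 with 10% FBS and antibiotics. DMSO-dissolved compounds diluted in medium, exposure 72 h.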
For orientation: Formazan colour is commonly taken as a measure of viable cells.

Another data set relates to L02. The data set is described as follows: Cytotoxicity against human L02 cells assessed as reduction in cell viability incubated for 72 hrs by MTT assay. The data set is classed as cell-based. The note with it: L02, 72 h. The procedure, abridged: as §1
The target in data set [3] is T2, Aldehyde dehydrogenase 1A1 (Homo sapiens) (UniProt P00352).
T2 sequence (whole entry): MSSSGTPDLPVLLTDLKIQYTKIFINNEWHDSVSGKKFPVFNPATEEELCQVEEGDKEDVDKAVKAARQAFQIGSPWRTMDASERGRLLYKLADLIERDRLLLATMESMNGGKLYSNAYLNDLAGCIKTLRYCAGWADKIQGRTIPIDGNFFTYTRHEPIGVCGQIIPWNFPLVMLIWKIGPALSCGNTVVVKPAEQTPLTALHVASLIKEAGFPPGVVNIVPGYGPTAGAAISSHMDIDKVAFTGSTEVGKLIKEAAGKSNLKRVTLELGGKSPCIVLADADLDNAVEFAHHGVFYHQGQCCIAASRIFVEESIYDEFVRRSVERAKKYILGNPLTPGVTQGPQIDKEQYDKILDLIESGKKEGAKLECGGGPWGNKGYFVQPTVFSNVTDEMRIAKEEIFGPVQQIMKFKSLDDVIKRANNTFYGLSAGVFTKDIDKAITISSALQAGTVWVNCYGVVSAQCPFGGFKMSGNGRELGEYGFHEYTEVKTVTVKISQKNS
The data set is described as follows: Inhibition of ALDH1A1 in human HCT116 cells at 20 uM after 24 hrs by aldefluor staining based fluorescence analysis. The data set is classed as cell-based. The note with it: HCT-116. The procedure, abridged:
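HCT-116 cells, 2 × 10⁵/well, grown overnight at 37 °C, 5% CO₂, then treated 24 h (vehicle DMSO). Aldefluor staining read in FITC channel by FACS for proportion of ALDH⁺ cells; DEAB-pretreated cells set baseline fluorescence.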

Data set [4] relates to HCT-116. The data set is described as follows: Inhibition of cell stemness in human HCT116 cells assessed as reduction in size of tumor spheres at 5 uM after 10 days by microscopic analysis. It counts as functional, cell-based. The note with it: time 10.0 day. The procedure, abridged: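 Sorted ALDH⁺ HCT-116 cells, 800/well, in serum-free DMEM with B27 (1:50), EGF 20 ng/mL, β-FGF 10 ng/mL; co-incubated with compound (5 μM) or DMSO vehicle for 10 days; sphere number, diameter and morphology scored from microscopy images; mean ± SD, n = 3.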

The test system of data set [5] is HCT-116. The data set is described as follows: Effect on Wnt/beta-Catenin signaling in human HCT116 cells assessed as reduction in S100A4 mRNA level at 20 uM after 24 hrs by RT-qPCR analysis. The data set is classed as functional, cell-based. In short, it runs like this:
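HCT-116 cells treated 24 h; total RNA by TRIZOL, one-step RT-qPCR: 55 °C 10 min, 95 °C 1 min, then 39 cycles of 95 °C 10 s and 60 °C 30 s, with melting-curve and no-template controls. β-Actin as internal standard; relative expression by 2^−ΔΔCt, mean ± SD (n = 3).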

Data set [6] concerns HCT-116. The data set is described as follows: Induction of apoptosis in human HCT116 cells assessed as late apoptotic cells at 5 uM after 24 hrs by annexin V-FITC/propidium iodide staining based flow cytometry (reference value: 5.1%). It counts as functional.
Data set [7] concerns HCT-116. The data set is described as follows: Induction of cell cycle arrest in human HCT116 cells assessed as accumulation at S phase at 20 uM after 24 hrs by propidium iodide-staining based flow cytometry (reference value: 36.43%). It counts as functional.
Data set [8] is described as follows: Clearance in Sprague-Dawley rat at 25 mg/kg, po measured up to 48 hrs by LC-MS/MS analysis. The note with it: in vivo. The data set is classed as ADME, organism-based. The procedure, abridged:
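Overnight-fasted male SD rats (about 250−270 g), three per group, single oral 25 mg/kg; test compound suspended in 5% CMC-Na, control as sodium salt in phosphate buffer. Blood sampled 0.25–48 h, plasma by centrifugation, stored −40 °C, quantified by LC−MS/MS against plasma standard curve (3–3000 ng/mL) with internal standard; model-fitted PK parameters.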

Data set [9] can be described thus: Volume of distribution in Sprague-Dawley rat at 25 mg/kg, po measured up to 48 hrs by LC-MS/MS analysis. It counts as ADME, organism-based. The note with it: in vivo. In short, it runs like this:
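Overnight-fasted male SD rats (250−270 g, n = 3/group), single oral 25 mg/kg in 5% CMC-Na (reference sodium salt in phosphate buffer); plasma at 0.25–48 h (12 timepoints), stored −40 °C; LC−MS/MS with internal-standard calibration 3–3000 ng/mL; parameters fitted by model.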

The test system of data set [10] is HCT-116. The data set is described as follows: Antitumor activity against human HCT116 cells xenografted in BALB/c athymic nude mouse assessed as tumor growth inhibition at 90 mg/kg, po administered twice daily for 4 weeks and measured every 3 days. The note with it: HCT-116, po, 672 h, read-out: TGI. It counts as functional. The procedure, abridged: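 Male BALB/c athymic nude mice, 5 weeks old, 16−18 g, given 0.2 mL of 5 × 10⁷ cells/mL HCT-116 in right armpit. At about 100 mm³, randomized to groups of five; intragastric dosing twice daily for 4 weeks. Tumor volume and body weight every 3 days; tumors weighed after sacrifice; organs HE-stained.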
For orientation: A xenograft is tissue or cells of one species grown in another, often human tumour cells in immunodeficient mice.

Values after ≈ are worked out from the molar mass of the structure shown. Active and inactive are the calls of the source. The rule behind the calls is not given here.

The IC50 is the concentration that inhibits the measured activity by half. For orientation: inhibition means the change of the read-out against control, counted positive when it falls. What is called CL/F is clearance divided by bioavailability, as obtained after extravascular dosing.

As to `O=C(NCCO)c1ccc2c(c1)nc(Nc1cccc(Cl)c1)c1ccncc12`, the solubility thermodynamic in [1] was 0.89 µg/mL (≈ 2.27 µM). Besides, the Activity in data set [2] is 26%; in the data set with HCT-116 [6] it was 14.3%; in the data set on HCT-116 [7], 5.36%. The IC50 was determined as 6.1 µM in the data set with T-24 and 96.7 µM with L02. In [3], this compound yielded an inhibition of 96%. The inhibition result with HCT-116 [4] was “Active”. Further, in the data set on HCT-116 [5], the result was Active. This compound gave a CL/F in [8] of 10 mL/min/kg. In data set [9], this compound showed a Vd of 2.77 L/kg. Also, the inhibition in vivo at 90 mg/kg with HCT-116 [10] turned out to be 69%.

The values above are taken from ChEMBL document CHEMBL4808178 (J Med Chem, 2021).
